Data taken from ChEMBL document CHEMBL3044653, “Synthesis and herbicidal activity of 2-(substituted phenoxyacetoxy)alkyl-5,5-dimethyl-1,3,2-dioxaphosphinan-2-one” (J Agric Food Chem, 2012).

Assays:
Triticum aestivum = experiment: Toxicity in Triticum aestivum (wheat) plant assessed as inhibition at 150 g/hectare; assay type: organism-based; details: in vivo
How it was run: (§1)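 For crop selectivity, conventional crop varieties were planted in 12 cm diameter plots and given a postemergence treatment at 150 g ai/ha. Injury was scored as percent inhibition, with 0–10% classed as safe to the crop.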

Brassica napus = experiment: Toxicity in Brassica napus (oilseed rape) assessed as inhibition at 150 g/hectare; assay type: functional; how it was run: as §1
Gossypium hirsutum = experiment: Toxicity in Gossypium hirsutum (cotton) plant assessed as inhibition at 150 g/hectare; assay type: organism-based; details: in vivo; how it was run: as §1
Glycine max = experiment: Toxicity in Glycine max (soybean) plant assessed as inhibition at 150 g/hectare; assay type: organism-based; details: in vivo; how it was run: as §1
Zea mays = experiment: Toxicity in Zea mays (maize) plant assessed as inhibition at 150 g/hectare; assay type: organism-based; details: in vivo; how it was run: as §1
Oryza sativa = experiment: Toxicity in Oryza sativa (rice) plant assessed as inhibition at 150 g/hectare; assay type: organism-based; details: in vivo; how it was run: as §1
Brassica juncea [1] = experiment: Post-emergence herbicidal activity against Brassica juncea assessed as inhibition at 75 g/hectare by green house assay; assay type: functional
Chenopodium album [2] = experiment: Post-emergence herbicidal activity against Chenopodium album assessed as inhibition at 75 g/hectare by green house assay; assay type: functional
[3] = system: Brassica rapa subsp. oleifera; experiment: Post-emergence herbicidal activity against Brassica rapa subsp. oleifera assessed as inhibition at 75 g/hectare by green house assay; assay type: functional
Brassica oleracea [4] = experiment: Post-emergence herbicidal activity against Brassica oleracea assessed as inhibition at 75 g/hectare by green house assay; assay type: functional
Pontederia vaginalis [5] = experiment: Post-emergence herbicidal activity against Monochoria vaginalis assessed as inhibition at 75 g/hectare by green house assay; assay type: functional
Ammannia baccifera [6] = experiment: Post-emergence herbicidal activity against Ammannia baccifera assessed as inhibition at 75 g/hectare by green house assay; assay type: functional
Radish [7] = experiment: Post-emergence herbicidal activity against Raphanus sativus (radish) assessed as inhibition at 75 g/hectare by green house assay; assay type: functional
Ipomoea nil [8] = experiment: Post-emergence herbicidal activity against Ipomoea nil (Japanese morning glory) assessed as inhibition at 75 g/hectare by green house assay; assay type: functional
[9] = system: Brassica rapa subsp. chinensis; experiment: Post-emergence herbicidal activity against Brassica rapa subsp. chinensis assessed as inhibition at 75 g/hectare by green house assay; assay type: functional
Amaranthus retroflexus [10] = experiment: Post-emergence herbicidal activity against Amaranthus retroflexus assessed as inhibition at 75 g/hectare by green house assay; assay type: functional
Brassica juncea [11] = experiment: Post-emergence herbicidal activity against Brassica juncea assessed as inhibition at 150 g/hectare by green house assay; assay type: functional
Chenopodium album [12] = experiment: Post-emergence herbicidal activity against Chenopodium album assessed as inhibition at 150 g/hectare by green house assay; assay type: functional
[13] = system: Brassica rapa subsp. oleifera; experiment: Post-emergence herbicidal activity against Brassica rapa subsp. oleifera assessed as inhibition at 150 g/hectare by green house assay; assay type: functional
Brassica oleracea [14] = experiment: Post-emergence herbicidal activity against Brassica oleracea assessed as inhibition at 150 g/hectare by green house assay; assay type: functional
Pontederia vaginalis [15] = experiment: Post-emergence herbicidal activity against Monochoria vaginalis assessed as inhibition at 150 g/hectare by green house assay; assay type: functional
Ammannia baccifera [16] = experiment: Post-emergence herbicidal activity against Ammannia baccifera assessed as inhibition at 150 g/hectare by green house assay; assay type: functional
Radish [17] = experiment: Post-emergence herbicidal activity against Raphanus sativus (radish) assessed as inhibition at 150 g/hectare by green house assay; assay type: functional
Ipomoea nil [18] = experiment: Post-emergence herbicidal activity against Ipomoea nil (Japanese morning glory) assessed as inhibition at 150 g/hectare by green house assay; assay type: functional
Amaranthus retroflexus [19] = experiment: Post-emergence herbicidal activity against Amaranthus retroflexus assessed as inhibition at 150 g/hectare by green house assay; assay type: functional
[20] = system: Brassica rapa subsp. chinensis; experiment: Post-emergence herbicidal activity against Brassica rapa subsp. chinensis assessed as inhibition at 150 g/hectare by green house assay; assay type: functional
Eclipta prostrata [21] = experiment: Post-emergence herbicidal activity against Eclipta prostrata assessed as inhibition at 75 g/hectare treated at two-leaf stage by green house assay; assay type: functional
How it was run: (§2)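 Greenhouse postemergence spray of diluted formulation solutions onto broadleaf weeds at the two-leaf stage. Primary screen at 150 g ai/ha, with selected compounds retested at 75 and 37.5 g ai/ha. Abutilon was tested at 150 g ai/ha only. Read-out is percent herbicidal damage relative to an untreated control.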

Eclipta prostrata [22] = experiment: Post-emergence herbicidal activity against Eclipta prostrata assessed as inhibition at 37.5 g/hectare treated at two-leaf stage by green house assay; assay type: functional; how it was run: as §2
Amaranthus retroflexus [23] = experiment: Post-emergence herbicidal activity against Amaranthus retroflexus assessed as inhibition at 37.5 g/hectare treated at two-leaf stage by green house assay; assay type: functional; how it was run: as §2
Amaranthus retroflexus [24] = experiment: Post-emergence herbicidal activity against Amaranthus retroflexus assessed as inhibition at 75 g/hectare treated at two-leaf stage by green house assay; assay type: functional; how it was run: as §2
Brassica juncea [25] = experiment: Post-emergence herbicidal activity against Brassica juncea assessed as inhibition at 75 g/hectare treated at two-leaf stage by green house assay; assay type: functional; how it was run: as §2
Brassica juncea [26] = experiment: Post-emergence herbicidal activity against Brassica juncea assessed as inhibition at 37.5 g/hectare treated at two-leaf stage by green house assay; assay type: functional; how it was run: as §2
Digitaria sanguinalis [27] = experiment: Post-emergence herbicidal activity against Digitaria sanguinalis (hairy crabgrass) assessed as inhibition at 75 g/hectare treated at one-leaf stage by green house assay; assay type: functional
How it was run: (§3)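 Monocot weeds were sprayed postemergence in the greenhouse at the one-leaf stage with diluted formulation solutions. Primary dose was 150 g ai/ha, with follow-up doses of 75 and 37.5 g ai/ha for selected compounds. Activity is scored as percent herbicidal damage compared with an untreated control.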

Digitaria sanguinalis [28] = experiment: Post-emergence herbicidal activity against Digitaria sanguinalis (hairy crabgrass) assessed as inhibition at 37.5 g/hectare treated at one-leaf stage by green house assay; assay type: functional; how it was run: as §3
Setaria viridis [29] = experiment: Post-emergence herbicidal activity against Setaria viridis (green foxtail) assessed as inhibition at 75 g/hectare treated at one-leaf stage by green house assay; assay type: functional; how it was run: as §3
Setaria viridis [30] = experiment: Post-emergence herbicidal activity against Setaria viridis (green foxtail) assessed as inhibition at 37.5 g/hectare treated at one-leaf stage by green house assay; assay type: functional; how it was run: as §3
Echinochloa crus-galli [31] = experiment: Post-emergence herbicidal activity against Echinochloa crus-galli (barnyard grass) assessed as inhibition at 75 g/hectare treated at one-leaf stage by green house assay; assay type: functional; how it was run: as §3
Echinochloa crus-galli [32] = experiment: Post-emergence herbicidal activity against Echinochloa crus-galli (barnyard grass) assessed as inhibition at 37.5 g/hectare treated at one-leaf stage by green house assay; assay type: functional; how it was run: as §3
Eclipta prostrata [33] = experiment: Post-emergence herbicidal activity against Eclipta prostrata assessed as inhibition at 150 g/hectare treated at two-leaf stage by green house assay; assay type: functional; how it was run: as §2
Amaranthus retroflexus [34] = experiment: Post-emergence herbicidal activity against Amaranthus retroflexus assessed as inhibition at 150 g/hectare treated at two-leaf stage by green house assay; assay type: functional; how it was run: as §2
Brassica juncea [35] = experiment: Post-emergence herbicidal activity against Brassica juncea assessed as inhibition at 150 g/hectare treated at two-leaf stage by green house assay; assay type: functional; how it was run: as §2
Abutilon theophrasti = experiment: Post-emergence herbicidal activity against Abutilon theophrasti (velvetleaf) assessed as inhibition at 150 g/hectare treated at two-leaf stage by green house assay; assay type: functional; how it was run: as §2
Digitaria sanguinalis [36] = experiment: Post-emergence herbicidal activity against Digitaria sanguinalis (hairy crabgrass) assessed as inhibition at 150 g/hectare treated at one-leaf stage by green house assay; assay type: functional; how it was run: as §3
Echinochloa crus-galli [37] = experiment: Post-emergence herbicidal activity against Echinochloa crus-galli (barnyard grass) assessed as inhibition at 150 g/hectare treated at one-leaf stage by green house assay; assay type: functional; how it was run: as §3
Setaria viridis [38] = experiment: Post-emergence herbicidal activity against Setaria viridis (green foxtail) assessed as inhibition at 150 g/hectare treated at one-leaf stage by green house assay; assay type: functional; how it was run: as §3

For `CC(OC(=O)COc1ccc(Cl)cc1Cl)P1(=O)OCC(C)(C)CO1` (stereo not given), the “inhibition (INH)” value (Triticum aestivum) was 0%, the inhibition at 150 g/ha (Brassica napus) was 40% and the “inhibition (INH)” value (Gossypium hirsutum) was 30%. The “inhibition (INH)” value (Glycine max) was 30%, the “inhibition (INH)” value (Zea mays) was 0% and the “inhibition (INH)” value (Oryza sativa) was 10%. For the same compound, the inhibition at 75 g/ha (Brassica juncea [1]) was 95%, the inhibition at 75 g/ha (Chenopodium album [2]) was 80% and the inhibition at 75 g/ha [3] was 90%. For the same compound, the inhibition at 75 g/ha (Brassica oleracea [4]) was 80%, the inhibition at 75 g/ha (Pontederia vaginalis [5]) was 100% and the inhibition at 75 g/ha (Ammannia baccifera [6]) was 100%. The inhibition at 75 g/ha (Radish [7]) was 90%, the inhibition at 75 g/ha (Ipomoea nil [8]) was 100% and the inhibition at 75 g/ha [9] was 80%. It also gave an inhibition at 75 g/ha (Amaranthus retroflexus [10]) of 75%, an inhibition at 150 g/ha (Brassica juncea [11]) of 95% and an inhibition at 150 g/ha (Chenopodium album [12]) of 85%. The inhibition at 150 g/ha [13] was 100%, the inhibition at 150 g/ha (Brassica oleracea [14]) was 90% and the inhibition at 150 g/ha (Pontederia vaginalis [15]) was 100%. It also gave an inhibition at 150 g/ha (Ammannia baccifera [16]) of 100%, an inhibition at 150 g/ha (Radish [17]) of 95% and an inhibition at 150 g/ha (Ipomoea nil [18]) of 100%. It also gave an inhibition at 150 g/ha (Amaranthus retroflexus [19]) of 95%, an inhibition at 150 g/ha [20] of 85% and an inhibition at 75 g/ha (Eclipta prostrata [21]) of 70%. For the same compound, the inhibition at 37.5 g/ha (Eclipta prostrata [22]) was 50%, the inhibition at 37.5 g/ha (Amaranthus retroflexus [23]) was 70% and the inhibition at 75 g/ha (Amaranthus retroflexus [24]) was 75%. The inhibition at 75 g/ha (Brassica juncea [25]) was 95%, the inhibition at 37.5 g/ha (Brassica juncea [26]) was 90% and the inhibition at 75 g/ha (Digitaria sanguinalis [27]) was 0%. It also gave an inhibition at 37.5 g/ha (Digitaria sanguinalis [28]) of 0%, an inhibition at 75 g/ha (Setaria viridis [29]) of 0% and an inhibition at 37.5 g/ha (Setaria viridis [30]) of 0%. The inhibition at 75 g/ha (Echinochloa crus-galli [31]) was 0%, the inhibition at 37.5 g/ha (Echinochloa crus-galli [32]) was 0% and the inhibition at 150 g/ha (Eclipta prostrata [33]) was 85%. For the same compound, the inhibition at 150 g/ha (Amaranthus retroflexus [34]) was 95%, the inhibition at 150 g/ha (Brassica juncea [35]) was 95% and the inhibition at 150 g/ha (Abutilon theophrasti) was 95%. The inhibition at 150 g/ha (Digitaria sanguinalis [36]) was 30%, the inhibition at 150 g/ha (Echinochloa crus-galli [37]) was 30% and the inhibition at 150 g/ha (Setaria viridis [38]) was 30%.
For `CC(C)C(OC(=O)COc1ccc(Cl)cc1Cl)P1(=O)OCC(C)(C)CO1` (stereo not given), the “inhibition (INH)” value (Triticum aestivum) was 10%, the inhibition at 150 g/ha (Brassica napus) was 50% and the “inhibition (INH)” value (Gossypium hirsutum) was 20%. For the same compound, the “inhibition (INH)” value (Glycine max) was 30%, the “inhibition (INH)” value (Zea mays) was 0% and the “inhibition (INH)” value (Oryza sativa) was 20%. For the same compound, the inhibition at 75 g/ha (Eclipta prostrata [21]) was 35%, the inhibition at 37.5 g/ha (Eclipta prostrata [22]) was 30% and the inhibition at 37.5 g/ha (Amaranthus retroflexus [23]) was 30%. The inhibition at 75 g/ha (Amaranthus retroflexus [24]) was 80%, the inhibition at 75 g/ha (Brassica juncea [25]) was 100% and the inhibition at 37.5 g/ha (Brassica juncea [26]) was 90%. It also gave an inhibition at 75 g/ha (Digitaria sanguinalis [27]) of 0%, an inhibition at 37.5 g/ha (Digitaria sanguinalis [28]) of 0% and an inhibition at 75 g/ha (Setaria viridis [29]) of 0%. For the same compound, the inhibition at 37.5 g/ha (Setaria viridis [30]) was 0%, the inhibition at 75 g/ha (Echinochloa crus-galli [31]) was 0% and the inhibition at 37.5 g/ha (Echinochloa crus-galli [32]) was 0%. For the same compound, the inhibition at 150 g/ha (Eclipta prostrata [33]) was 75%, the inhibition at 150 g/ha (Amaranthus retroflexus [34]) was 85% and the inhibition at 150 g/ha (Brassica juncea [35]) was 100%. For the same compound, the inhibition at 150 g/ha (Abutilon theophrasti) was 95%, the inhibition at 150 g/ha (Digitaria sanguinalis [36]) was 0% and the inhibition at 150 g/ha (Echinochloa crus-galli [37]) was 0%. The inhibition at 150 g/ha (Setaria viridis [38]) was 0%.
